Measurements as given in publication PMC3733550 (Biochemical pharmacology, 2011).
Like-named read-outs stand apart in the source and are kept apart here. Marks after values point to notes of the source that are not given here.

Legend:
[1] = test system: ABCG2-expressing MDA-MD-231/R cells; experiment: Re-sensitization of MDA-MB-231/R cells to mitoxantrone; format: cell-based, human
ABCG2 [2] = molecular target: T1, ABCG2 (Homo sapiens, UniProt Q9UNQ0); details: read-out: EC50 PhA; increasing PhA content in ABCG2 over-expressing MDA-MB-231/R cells; cited from earlier work
T1 sequence (Q9UNQ0 1-655): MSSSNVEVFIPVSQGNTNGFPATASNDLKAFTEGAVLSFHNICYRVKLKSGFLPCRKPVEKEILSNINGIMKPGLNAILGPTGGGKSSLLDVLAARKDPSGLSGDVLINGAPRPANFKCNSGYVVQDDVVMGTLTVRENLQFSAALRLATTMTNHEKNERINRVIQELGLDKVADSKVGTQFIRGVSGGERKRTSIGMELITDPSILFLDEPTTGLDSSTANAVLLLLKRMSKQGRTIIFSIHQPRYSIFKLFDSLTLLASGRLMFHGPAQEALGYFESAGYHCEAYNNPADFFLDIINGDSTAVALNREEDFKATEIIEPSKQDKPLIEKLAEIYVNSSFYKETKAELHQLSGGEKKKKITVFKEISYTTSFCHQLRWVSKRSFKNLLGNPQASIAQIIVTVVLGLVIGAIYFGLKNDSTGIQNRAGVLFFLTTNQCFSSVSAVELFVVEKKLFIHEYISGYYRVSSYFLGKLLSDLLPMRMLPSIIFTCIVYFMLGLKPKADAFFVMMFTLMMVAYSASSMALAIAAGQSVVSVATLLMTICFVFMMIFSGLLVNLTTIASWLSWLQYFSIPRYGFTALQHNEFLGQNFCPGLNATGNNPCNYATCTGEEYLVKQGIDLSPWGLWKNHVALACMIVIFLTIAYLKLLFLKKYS

MDA-MB-231/V = experiment: Cell cytotoxicity by MTT assay on MDA-MB-231/V cells; format: cell-based, human; details: % of control cells (1% DMSO)
Procedure, shortened: (§1)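 Cells grown in RPMI 1640 with 10% FBS and 1.0 mg/ml geneticin at 37°C, 5% CO2, and used within 10 passages. 10^4 cells/well were seeded for 24 h, then exposed for 72 h to test compound (5 or 10 μM; 1% v/v DMSO final). After a PBS wash, MTT was added (3 h, 37°C), formazan dissolved in DMSO, and A590 read. Viability is % of 1% DMSO controls, mean (SD) of three independent determinations.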

ABCG2 [3] = molecular target: T1, ABCG2; experiment: ABCG2 ATPase assay; format: biochemical
MDA-MB-231/R = experiment: Cell cytotoxicity by MTT assay on MDA-MB-231/R cells; format: cell-based, human; details: % of control cells (1% DMSO)
Procedure, shortened: as §1

ABCG2 [4] = molecular target: T1, ABCG2; experiment: Photoaffinity labeling of ABCG2 with [125I]-IAAP in MCF-7 FLV1000 membranes; format: binding; details: test compound 5 μM
[5] = test system: ABCG2 expression in MDA-MB-231/R cells; experiment: Western blot analysis of ABCG2 protein levels in MDA-MB-231/R cells; format: cell-based, human; details: 72 h; A-2 0.5 μM or 1 μM; MX 0.1 μM
MDA-MB-231/V cells = experiment: Growth inhibition by mitoxantrone in parental MDA-MB-231/V cells; format: cell-based; details: Homo sapiens, MDA-MB-231, 72 h, read-out: IC50 value of MX in MDA-MB-231/V cells

For COc1ccc2c3c([nH]c2c1)[C@H](C=C(C)C)N1C(=O)[C@@H]2CCCN2C(=O)[C@@H]1C3 [FTC, fumitremorgin C], the Resistance index ([1]; MX + test compound 0.05 μM, IC50 of MX R cells + test compound / IC50 of MX V cells) is listed as 7.4 and the EC50 (ABCG2 [2]) is listed as 1300 nM.
For O=C1/C(=C/c2ccccc2)Oc2ccccc21 [UA-1], the “% Viability MDA-MB-231/V 5 μM” value (MDA-MB-231/V; 5 μM) was 98 (9) ^d %, the “% Viability MDA-MB-231/V 10 μM” value (MDA-MB-231/V; 10 μM) was 103 (7) ^c % and the “ATPase activity (fold stimulation)” value (ABCG2 [3]) was 2.8 fold. For the same compound, the EC50 (ABCG2 [3]) was 190 nM, the “% Viability MDA-MB-231/R 5 μM” value (MDA-MB-231/R; 5 μM) was 68 (10) ^d % and the “% Viability MDA-MB-231/R 10 μM” value (MDA-MB-231/R; 10 μM) was 60 (8) ^c %. The “Effect on photolabelling of ABCG2 by [125I]-IAAP (in words)” value (ABCG2 [4]) was “minimal changes”.
For O=C1c2c(O)ccc(O)c2C(=O)c2c(NCCNCCO)ccc(NCCNCCO)c21 [Mitoxantrone], the IC50 ([1]; Homo sapiens, MDA-MB-231, 72 h, read-out: IC50 of mitoxantrone) was 920 nM, the “Effect on ABCG2 protein levels in R cells” value [5] was “no effect” and the IC50 (MDA-MB-231/V cells) was 70 nM.
